According to PMC9073091 (RSC Advances, 2019):
Where no end group is shown, it is not given here.

How the values were obtained:
[1] = Pharmacokinetic study after subcutaneous administration; assay type: in vivo, Sprague-Dawley rats
Method in brief: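 Twelve Sprague-Dawley rats (6 female, 6 male; 200 ± 20 g) were housed SPF at 22 ± 2 °C on a 12 h light–dark cycle and fasted about 12 h. Each received a single subcutaneous dose of 10 mg kg−1. Orbital blood was taken into pre-acidified EDTA-K2 tubes at 0, 0.5, 1, 2, 3, 5, 10, 20, 30, 45 and 60 min and iced; plasma was spun and analysed by UHPLC-MS/MS (LLOQ 0.1 ng mL−1). Non-compartmental analysis; mean ± SD.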

[2] = Stability of SP in acidified rat plasma and blood; assay type: in vitro ADME
Method in brief: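 Blood was acidified with 0.3% perchloric acid. Low- and high-level samples (five replicates each) were held as follows: whole blood at 0 °C for 1 h; […] for 1 h before processing; extracts at 25 °C for 1 h; reconstituted samples in the autosampler at 4 °C for 24 h; plasma at −70 °C for 60 days; and three freeze–thaw cycles (−70 °C to ambient). Read-out was accuracy as deviation from nominal, with acceptance within 15%.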

Stability = assay type: in vitro ADME; conditions: rat
Method in brief: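 Rat blood was spiked at 150 ng mL−1 to compare three stabilisation factors. Anticoagulant (EDTA-K2 or heparin sodium) was tested at 25 °C and 0 °C. Protease inhibitors (pepstatin A, aprotinin, cOmplete cocktail, AEBSF) were tested at 25 °C. Acidification with H2SO4 or HClO4 (0.1–0.3%) was tested at 25 °C and 0 °C. Samples were taken before and at 2, 5, 10, 20, 30 and 60 min, precipitated with organic solvent, centrifuged and analysed by UHPLC-MS/MS. Half-lives were calculated.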

[3] = rats, subcutaneous 10 mg kg^−1, mean ± SD, n = 12

GQTYTSG [SP, GQTYTSG]
Tmax ([1]; rat, in vivo, sc, 10 mg/kg): 1.75 min
half-life ([1]; rat, in vivo, sc, 10 mg/kg): < 10 min
CL (apparent total plasma clearance) [1, 3]: 17.9 ± 9.96 L/min
Vz (total volume of distribution) [1, 3]: 230 ± 118 L
Accuracy (stability) ([2]; blood, blood stability (0 °C for 1 h), 0.5 ng mL^−1): 114.4%
Accuracy (stability) ([2]; blood, blood stability (0 °C for 1 h), 300 ng mL^−1): 104.1%
Accuracy (stability) ([2]; plasma, auto-sampler stability (4 °C for 24 h), 0.25 ng mL^−1): 110.0%
Accuracy (stability) ([2]; plasma, auto-sampler stability (4 °C for 24 h), 150 ng mL^−1): 106.7%
Accuracy (stability) ([2]; plasma, freeze–thaw stability (three cycles), 0.25 ng mL^−1): 106.4%
Accuracy (stability) ([2]; plasma, freeze–thaw stability (three cycles), 150 ng mL^−1): 94.7%
Accuracy (stability) ([2]; plasma, long-term stability (−70 °C for 60 days), 0.25 ng mL^−1): 96.1%
Accuracy (stability) ([2]; plasma, long-term stability (−70 °C for 60 days), 150 ng mL^−1): 94.0%
Accuracy (stability) ([2]; plasma, post-preparation stability (25 °C for 1 h), 0.25 ng mL^−1): 90.8%
Accuracy (stability) ([2]; plasma, post-preparation stability (25 °C for 1 h), 150 ng mL^−1): 105.3%
Accuracy (stability) ([2]; plasma, short-term stability (0 °C for 1 h), 0.25 ng mL^−1): 96.4%
Accuracy (stability) ([2]; plasma, short-term stability (0 °C for 1 h), 150 ng mL^−1): 96.0%
half-life (Stability; half-life of SP in blood samples, blood acidified with 0.3% HClO4 (v/v), 0 °C): > 350 min
half-life (Stability; half-life, 25 °C, in vitro): < 10 min
half-life (Stability; whole blood, half-life of SP in blood samples, EDTA-K2 as anticoagulant, samples kept at 0 °C): 11.5 ± 0.22 min
half-life (Stability; whole blood, half-life of SP in blood samples, blood acidified with 0.3% H2SO4 (v/v), 0 °C): > 350 min
